According to ChEMBL document CHEMBL5724801, “EUbOPEN Chemogenomics Library - Multiplex” (2024):
Several values for one entry are separate records, joined by “and”; a condition that tells them apart may be missing. Identical values can stand only once.

System: U2OS
Assay: Multiplex assay against U2OS
Format: toxicity, cell-based
Conditions: human
In short: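 Compound was added to live cells that had been stained at seeding with Hoechst33342, BioTracker Green Microtubule Cytoskeleton Dye, MitoTracker Red and Annexin V Alexa Fluor 680, and imaging followed on a CQ1 microscope at 37°C and 5% CO2. CellPathfinder machine-learning gating divided cells into Hoechst high-intensity objects or normal cells, normal cells into healthy, pyknosed or fragmented nuclei, and pyknosed cells into mitotic or apoptotic. Tubulin, mitochondrial-mass and membrane-permeability phenotypes are per cents of healthy-nucleus cells.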

[1] = 12 h, 1 µM, compound concentration 1 uM
[2] = 12 h, 10 µM, compound concentration 10 uM
[3] = 24 h, 1 µM, compound concentration 1 uM
[4] = 24 h, 10 µM, compound concentration 10 uM
[5] = 48 h, 1 µM, compound concentration 1 uM
[6] = 48 h, 10 µM, compound concentration 10 uM

SMILES: CN(C)c1ccnc2sc3c(=O)n(N4CCCCCC4)cnc3c12
- Population Apoptotic (%) [1]: 81% and 87%
- Population Fragmented Nuclei (%) [1]: 19% and 16%
- Population Healthy Nuclei (%) [1]: 72% and 77%
- Population Hoechst High Intensity Objects (%) [1]: 1%
- Population Membrane Permeable-Phenotype (%) [1]: 4% and 6%
- Population Mitochondria Different-Phenotype (%) [1]: 2%
- Population Mitotic Cells (%) [1]: 18% and 12%
- Population Normal (%) [1]: 98%
- Population Pyknosed Nuclei (%) [1]: 7% and 6%
- Population Tubulin-Different-Phenotype (%) [1]: 2%
- Total Cell Count [1]: 284 and 132
- Population Apoptotic (%) [2]: 41% and 88%
- Population Fragmented Nuclei (%) [2]: 30% and 18%
- Population Healthy Nuclei (%) [2]: 56% and 71%
- Population Hoechst High Intensity Objects (%) [2]: 4% and 5%
- Population Membrane Permeable-Phenotype (%) [2]: 30% and 23%
- Population Mitochondria Different-Phenotype (%) [2]: 14% and 27%
- Population Normal (%) [2]: 95% and 94%
- Population Pyknosed Nuclei (%) [2]: 12% and 9%
- Population Tubulin-Different-Phenotype (%) [2]: 20% and 22%
- Total Cell Count [2]: 249 and 101
- Population Apoptotic (%) [3]: 87% and 72%
- Population Fragmented Nuclei (%) [3]: 16% and 15%
- Population Healthy Nuclei (%) [3]: 72% and 76%
- Population Hoechst High Intensity Objects (%) [3]: 2%
- Population Membrane Permeable-Phenotype (%) [3]: 3% and 6%
- Population Mitochondria Different-Phenotype (%) [3]: 3%
- Population Mitotic Cells (%) [3]: 12% and 27%
- Population Normal (%) [3]: 97%
- Population Pyknosed Nuclei (%) [3]: 10% and 7%
- Population Tubulin-Different-Phenotype (%) [3]: 1% and 4%
- Total Cell Count [3]: 326 and 150
- Population Apoptotic (%) [4]: 68% and 100%
- Population Fragmented Nuclei (%) [4]: 28% and 11%
- Population Healthy Nuclei (%) [4]: 56% and 75%
- Population Hoechst High Intensity Objects (%) [4]: 4% and 3%
- Population Membrane Permeable-Phenotype (%) [4]: 22% and 23%
- Population Mitochondria Different-Phenotype (%) [4]: 15% and 25%
- Population Normal (%) [4]: 95% and 96%
- Population Pyknosed Nuclei (%) [4]: 15% and 13%
- Population Tubulin-Different-Phenotype (%) [4]: 14% and 24%
- Total Cell Count [4]: 260 and 108
- Population Apoptotic (%) [5]: 90% and 92%
- Population Fragmented Nuclei (%) [5]: 17% and 15%
- Population Healthy Nuclei (%) [5]: 74% and 72%
- Population Hoechst High Intensity Objects (%) [5]: 2%
- Population Membrane Permeable-Phenotype (%) [5]: 4% and 5%
- Population Mitochondria Different-Phenotype (%) [5]: 1% and 5%
- Population Mitotic Cells (%) [5]: 9% and 7%
- Population Normal (%) [5]: 97%
- Population Pyknosed Nuclei (%) [5]: 8% and 11%
- Population Tubulin-Different-Phenotype (%) [5]: 2%
- Total Cell Count [5]: 486 and 239
- Population Apoptotic (%) [6]: 68% and 72%
- Population Fragmented Nuclei (%) [6]: 28% and 15%
- Population Healthy Nuclei (%) [6]: 57% and 61%
- Population Hoechst High Intensity Objects (%) [6]: 4% and 9%
- Population Membrane Permeable-Phenotype (%) [6]: 15% and 21%
- Population Mitochondria Different-Phenotype (%) [6]: 11% and 19%
- Population Mitotic Cells (%) [6]: 31% and 27%
- Population Normal (%) [6]: 95% and 90%
- Population Pyknosed Nuclei (%) [6]: 14% and 22%
- Total Cell Count [6]: 325 and 140

SMILES: CCn1cnc2c(-c3ccc(F)c(-c4ccc(S(=O)(=O)CC)cc4OC)c3)cnnc21 [DARIGABAT]
- Population Apoptotic (%) [1]: 18.37% and 38.1%
- Population Fragmented Nuclei (%) [1]: 2.41% and 2.26%
- Population Healthy Nuclei (%) [1]: 84.49% and 81.95%
- Population Hoechst High Intensity Objects (%) [1]: 0%
- Population Membrane Permeable-Phenotype (%) [1]: 0.95% and 3.67%
- Population Mitochondria Different-Phenotype (%) [1]: 0% and 6.42%
- Population Mitotic Cells (%) [1]: 81.63% and 61.9%
- Population Normal (%) [1]: 100%
- Population Pyknosed Nuclei (%) [1]: 13.1% and 15.79%
- Population Tubulin-Different-Phenotype (%) [1]: 1.58% and 0.92%
- Total Cell Count [1]: 374 and 133
- Population Apoptotic (%) [2]: 35.44% and 27.5%
- Population Fragmented Nuclei (%) [2]: 2.35% and 3.87%
- Population Healthy Nuclei (%) [2]: 74.41% and 70.32%
- Population Hoechst High Intensity Objects (%) [2]: 0% and 0.64%
- Population Membrane Permeable-Phenotype (%) [2]: 3.95% and 3.67%
- Population Mitotic Cells (%) [2]: 64.56% and 72.5%
- Population Normal (%) [2]: 100% and 99.36%
- Population Pyknosed Nuclei (%) [2]: 25.81%
- Total Cell Count [2]: 340 and 156
- Population Apoptotic (%) [3]: 28.12% and 48%
- Population Fragmented Nuclei (%) [3]: 1.34% and 1.64%
- Population Healthy Nuclei (%) [3]: 86.42% and 84.7%
- Population Hoechst High Intensity Objects (%) [3]: 0%
- Population Membrane Permeable-Phenotype (%) [3]: 0.66% and 4.52%
- Population Mitochondria Different-Phenotype (%) [3]: 0% and 1.94%
- Population Mitotic Cells (%) [3]: 71.88% and 52%
- Population Normal (%) [3]: 100%
- Population Pyknosed Nuclei (%) [3]: 12.24% and 13.66%
- Population Tubulin-Different-Phenotype (%) [3]: 2.21% and 0%
- Total Cell Count [3]: 523 and 183
- Population Apoptotic (%) [4]: 49.55% and 36%
- Population Fragmented Nuclei (%) [4]: 3.86% and 1.2%
- Population Healthy Nuclei (%) [4]: 67.61% and 68.67%
- Population Hoechst High Intensity Objects (%) [4]: 0%
- Population Membrane Permeable-Phenotype (%) [4]: 3.04% and 5.26%
- Population Mitotic Cells (%) [4]: 50.45% and 64%
- Population Normal (%) [4]: 100%
- Population Pyknosed Nuclei (%) [4]: 28.53% and 30.12%
- Population Tubulin-Different-Phenotype (%) [4]: 11.79% and 2.63%
- Total Cell Count [4]: 389 and 166
- Population Apoptotic (%) [5]: 49.52% and 51.28%
- Population Fragmented Nuclei (%) [5]: 5.85% and 2.9%
- Population Healthy Nuclei (%) [5]: 81.07% and 82.97%
- Population Hoechst High Intensity Objects (%) [5]: 0%
- Population Membrane Permeable-Phenotype (%) [5]: 0.61% and 2.62%
- Population Mitochondria Different-Phenotype (%) [5]: 0% and 3.49%
- Population Mitotic Cells (%) [5]: 50.48% and 48.72%
- Population Normal (%) [5]: 100%
- Population Pyknosed Nuclei (%) [5]: 13.08% and 14.13%
- Population Tubulin-Different-Phenotype (%) [5]: 1.84% and 0.87%
- Total Cell Count [5]: 803 and 276
- Population Apoptotic (%) [6]: 64.56% and 67.12%
- Population Fragmented Nuclei (%) [6]: 3.84% and 5.23%
- Population Healthy Nuclei (%) [6]: 52.88% and 47.06%
- Population Hoechst High Intensity Objects (%) [6]: 0%
- Population Membrane Permeable-Phenotype (%) [6]: 7.25% and 11.11%
- Population Mitotic Cells (%) [6]: 35.44% and 32.88%
- Population Normal (%) [6]: 100%
- Population Pyknosed Nuclei (%) [6]: 43.29% and 47.71%
- Population Tubulin-Different-Phenotype (%) [6]: 24.87% and 11.11%
- Total Cell Count [6]: 365 and 153
